Source: PubChem BioAssay (several laboratories)
Runt-CBFb FRET: inhibitors of RUNX1 Runt–CBFb binding, primary screen, biochemical, FRET, Cerulean-Runt, Venus-CBFb, uHTS | Runt-related transcription factor 1 (Homo sapiens) + Core-binding factor subunit beta … | Cerulean-Runt/Venus-CBFb FRET ratio 530/480, 1 h | 0.46% of 220,000 active | inhibition, % at 20 µM;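 active = inhibition over about 50% at 20 µM in the single-dose screen, limit read from the data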;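 note: 0% = DMSO wells and 100% = excess unlabeled CBFb competitor control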
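Reagent – Venus-CBFb binding partner, 100 nM · Assay system – Cerulean-tagged RUNX1 Runt domain (FRET donor) fusion protein · Input – 100 nM per protein · Incubation – two 1 h room-temperature incubations shielded from light · Measured by – FRET fluorescence · Medium – Tris buffer pH 7.5 with salts and BSA · Benchmarks – unlabeled CBFb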
RBBP9 inh: human RBBP9 inhibitors, primary screen, biochemical, fluorescence polarization, FP-Rh probe, HTS. Serine hydrolase RBBP9 (Homo sapiens), O75884. recombinant RBBP9. inhibition, % at 7.94 µM. 0.2% of 220,000 active. AID 1515, 2009;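 active = inhibition above the campaign mean of all tested compounds plus 3 SD, cut at about 14% in these data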;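 note: plate controls were DMSO wells with RBBP9 for no effect and wells lacking RBBP9 protein for full effect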
Target sequence (O75884 whole entry, looked up): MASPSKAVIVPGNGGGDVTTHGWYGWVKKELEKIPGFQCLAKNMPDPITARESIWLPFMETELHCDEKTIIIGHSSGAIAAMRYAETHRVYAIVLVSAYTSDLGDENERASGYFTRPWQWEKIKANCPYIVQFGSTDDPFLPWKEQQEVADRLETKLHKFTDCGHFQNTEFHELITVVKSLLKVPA
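system = RBBP9 protein | input = RBBP9 at 2.5 µM in dispensed solution, before mixing | measured by = fluorescence polarization (mP), excitation 525 nm, emission 598 nm | incubation = enzyme-compound preincubation 30 min, then probe labeling 45 min, 25 °C | buffer or medium = Tris-NaCl-Pluronic buffer, pH 8.0 | compound = single dose 7.94 µM | also added = FP-Rh probe, 375 nM dispensing solution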
Hck Nef HTS: inhibitors of Nef-activated human Hck kinase, primary screen, biochemical, Z-Lyte FRET, 384-well, Hck-YEEI. AID 463187, 2010. inhibition, % at 20 µM. Tyrosine-protein kinase HCK (Homo sapiens), P08631. 0.68% of 220,000 active. Recombinant Hck-YEEI plus Nef, Z-Lyte FRET kinase assay;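 active = Hck-Nef kinase inhibition above about 50%, limit read from the data; inactive = inhibition below that limit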;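 note: 0% = DMSO with Hck plus Nef and 100% = Hck alone without Nef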
Runt-SMMHC FRET: inhibitors of RUNX1 Runt–CBFb-SMMHC binding, primary screen, biochemical, FRET, Cerulean-Runt, Venus-CBFb-SMMHC, uHTS | inhibition, % at 20 µM | 0.74% of 220,000 active | Runt-related transcription factor 1 (Homo sapiens) + Core-binding factor subunit beta … | Cerulean-Runt/Venus-CBFb-SMMHC FRET ratio 530/480, 1 h;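 active = mean inhibition across duplicate retests at 20 µM reaching about 50%, limit read from the data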;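 note: 0% = DMSO wells and 100% = wells with excess untagged CBFb-SMMHC; inhibitors lower the FRET ratio by blocking Runt binding to CBFb-SMMHC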
RanGTP-Imp inh: inhibitors of RanGTP-importin-beta interaction, primary screen, biochemical, FRET, CFP-Ran, YFP-importin-beta, homogeneous; cell-free CFP-Ran/YFP-importin-beta FRET ratio; Ran GTPase (GTP-bound) - importin-beta complex; 1.1% of 300,000 active; AID 2216, 2009; inhibition, % (concentration not given with the values);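 active = more than half of the replicate wells show a fall in the fluorescence ratio signal beyond about 16%, limit read from the data, passing the limit was not always enough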;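 note: 0% = DMSO wells and 100% = Ran loaded with GDP instead of GTP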
PfM18AAP inh-1: PfM18AAP inhibitors, malaria aminopeptidase, primary screen, biochemical, QFRET, recombinant enzyme. M18 aspartyl aminopeptidase (Plasmodium falciparum 3D7). H-Glu-NHMec fluorogenic cleavage. inhibition, % at 7.35 µM. 1.2% of 290,000 active. AID 1822, 2009;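 active = inhibition above the campaign mean inhibition over all tested compounds plus 3 SD, cut at about 28% in these data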;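 note: 0% = plate median of test compound wells and 100% = 2 mM ZnCl2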
Runt-CBFb TRFRET: inhibitors of RUNX1 Runt–CBFb binding, biochemical, TR-FRET; shares compounds with Runt-CBFb FRET; inhibition, % at 20 µM; TR-FRET RUNX1 Runt domain-CBFb binding; 20% of 480 active; in the data active = inhibition above about 40%
RBBP9 confirm: human RBBP9 inhibitors, retest, confirmation, biochemical, fluorescence polarization, FP-Rh probe, triplicate. shares compounds with RBBP9 inh. recombinant RBBP9. inhibition, % at 7.94 µM. 36% of 410 active. AID 1537, 2009;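 active = inhibition above the hit cutoff derived for the primary screen, cut at about 15% in these data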;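 note: 0% = RBBP9 with DMSO and 100% = wells lacking RBBP9 protein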
PfM18AAP inh-2: PfM18AAP inhibitors, malaria aminopeptidase, confirmation, biochemical, QFRET, recombinant enzyme, triplicate | 28% of 2,400 active | inhibition, % at 7.35 µM | shares compounds with PfM18AAP inh-1 | H-Glu-NHMec fluorogenic cleavage;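 active = mean inhibition over replicate wells above the hit cutoff set for the earlier primary screen, cut at about 29% in these data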;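 note: 0% = median of test compound wells and 100% = 2 mM ZnCl2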
CTSL1 counter: cathepsin L1 inhibitors, retest, confirmation, counter-screen for PFM18AAP inhibitor project, biochemical, QFRET, triplicate; shares compounds with PfM18AAP inh-1; purified cathepsin L1, Z-Leu-Arg-MCA fluorescence; inhibition, % at 5.96 µM; 2,400 tested, under 10 active;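 active = average inhibition across replicates above the hit cutoff set in the earlier primary screen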;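 note: 0% = median of test compound wells and 100% = Z-Phe-Ala-diazomethylketone 1 µM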
Target sequence (P07711 whole entry, looked up): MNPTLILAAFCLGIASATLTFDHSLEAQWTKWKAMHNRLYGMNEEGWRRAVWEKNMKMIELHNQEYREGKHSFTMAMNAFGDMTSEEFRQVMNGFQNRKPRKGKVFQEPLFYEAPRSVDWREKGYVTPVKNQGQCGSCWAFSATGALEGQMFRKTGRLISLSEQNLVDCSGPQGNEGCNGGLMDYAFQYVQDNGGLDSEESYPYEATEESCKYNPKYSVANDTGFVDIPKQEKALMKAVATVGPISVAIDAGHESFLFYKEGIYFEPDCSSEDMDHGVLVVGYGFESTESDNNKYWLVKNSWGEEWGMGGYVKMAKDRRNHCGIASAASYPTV
An asterisk follows results filed as active; ? = inconclusive; . = no result shown. Only some compounds are listed: those with a hit (about 2.9% of all), similar ones and a draw of the others.

SMILES | Runt-CBFb FRET | RBBP9 inh | Hck Nef HTS | Runt-SMMHC FRET | RanGTP-Imp inh | PfM18AAP inh-1 | Runt-CBFb TRFRET | PfM18AAP inh-2 | CTSL1 counter | others
C=CCc1c(C)nc(C)nc1N/N=C/c1ccc([N+](=O)[O-])cc1 | -4 | 7 | -2 | -1 | -2 | 7 | . | . | .
COc1cc(C)c(NC(=O)C(=S)NCCc2ccccc2)cc1C | 51* | 4 | 29 | 34 | -2 | 48* | 15 | 4 | 4
CC1CCc2c(nc3ncnn3c2NCCc2ccccc2F)C1 (stereo unspecified) | . | -9 | 24 | . | -5 | -2 | . | . | .
Cc1cc(C)nc(Sc2nc(Cl)nc(N(c3ccccc3)c3ccccc3)n2)n1 | 59* | 2 | 0 | 53 | 0 | 47* | 18 | 22 | -2
O=C1/C(=C/c2ccncc2)SC(=S)N1Nc1ccccc1 | 50* | -6 | -28 | 28 | 9 | 32* | 50* | 10 | -6
O=C(O)C1OC(Oc2cc3oc(-c4ccccc4)cc(=O)c3c(O)c2O)C(O)C(O)C1O (stereo unspecified) | 56* | 4 | 20 | 37 | 1 | 44* | 9 | 13 | -1
CN1CCc2cccc3c2[C@@H]1Cc1ccc(O)c(O)c1-3 | 86* | 12 | 8 | . | . | 36* | 68* | 79* | 3
COc1ccc(-c2nn(-c3ccccc3)cc2C2CC(c3cccs3)=NN2C(=O)CCC(=O)O)cc1 (stereo unspecified) | 2 | -1 | 24 | -2 | 3 | -1 | . | . | .
Cc1ccc(C(=S)N2CCN(Cc3ccccc3)CC2)cc1 | 52* | -2 | 14 | 38 | 1 | 52* | 42* | -6 | 6
O=C1NCCCC2c3c(cc(Br)c(O)c3Br)OC12N1CCCCC1 (stereo unspecified) | 50* | 12 | 3 | 47 | 3 | 51* | 63* | -93 | 3
COc1ccc(N2CCN(C(=O)COc3ccc(S(=O)(=O)N4CCOCC4)cc3C)CC2)cc1 | . | . | . | . | 0 | 2 | . | . | .
Cc1cc(C)c(NC(=S)NCC2CCN(C(C)c3ccccc3)C2)c(C)c1 (stereo unspecified) | 54* | -1 | -54 | 45 | 5 | 53* | 36 | 3 | -2
CCNC(=O)/C(C#N)=C/c1c(N2CCN(c3cccc(Cl)c3)CC2)nc2c(C)cccn2c1=O | . | . | . | . | 6 | -9 | . | . | .
CN(Cc1ccc(C(C)(C)C)cc1)C(=O)c1ccc2c(=O)n3c(nc2c1)CCC3 | . | . | . | . | -1 | . | . | . | .
COC(=O)c1cc(S(=O)(=O)N2CCN(c3cccc(C)c3C)CC2)c[nH]1 | . | . | . | . | 2 | -3 | . | . | .
Cc1cccnc1Nc1nc(-c2ccc(O)c(O)c2)cs1 | 65* | 25* | 1 | 52* | 1 | 79* | -22 | 55* | 4 | RBBP9 confirm=55*
CC(=O)c1ccc(OC(=O)CCc2nc3ccccc3s2)cc1 | 59* | -10 | 6 | 37 | -3 | 39* | 42* | 8 | -43
O=C(O)/C=C/c1cnc2ccccc2c1 | 2 | 1 | 19 | 3 | . | -2 | . | . | .
COc1ccc(C2=CC(=O)C=CC2=O)cc1 | 68* | 51* | 70* | 86* | 0 | 56* | 35 | 62* | -3 | RBBP9 confirm=85*
COc1ccc2c(CCNC(N)=S)c[nH]c2c1 | -1 | -7 | 8 | -1 | -18 | 7 | . | . | .
CCC1C2CN(C(C)=O)CC=C2C(C#N)=C(N)C1(C#N)C#N (stereo unspecified) | 8 | -2 | 6 | 25 | 0 | 0 | . | . | .
O=C(Nc1ccsc1C(=O)O)c1ccc(Cl)cc1 | . | . | . | . | 2 | -1 | . | . | .
Cc1cc(-c2onc(C)c2C(=O)Oc2ccc(Cl)cc2)no1 | 0 | -6 | 14 | -1 | ? | 2 | . | . | .
CCc1cnccc1CCC(=O)Nc1ccccc1C | . | . | . | . | -1 | . | . | . | .
Nc1ncnc(Sc2ncccn2)c1[N+](=O)[O-] | 62* | -3 | 15 | 10 | 0 | 34* | 1 | -90 | 2
SMILES | Runt-CBFb FRET | RBBP9 inh | Hck Nef HTS | Runt-SMMHC FRET | RanGTP-Imp inh | PfM18AAP inh-1 | Runt-CBFb TRFRET | PfM18AAP inh-2 | CTSL1 counter | others
CCN(CC)S(=O)(=O)c1cccc(-c2n[nH]c(=S)n2CC(C)C)c1 | 3 | 1 | 11 | 8 | -1 | 16 | . | . | .
C=CCn1cc(/C=N/N2C(=O)C3C4C=CC(C4)C3C2=O)c2ccccc21 (stereo unspecified) | 0 | 3 | 12 | 2 | -1 | -11 | . | . | .
COc1cccc(C(c2c(N)[nH]c(=S)[nH]c2=O)c2c(N)[nH]c(=S)[nH]c2=O)c1 | 51* | -7 | -22 | 19 | 1 | 33* | 56* | -2 | 7
COc1ccccc1C1CCN(Cc2ccc(C)cc2)CC1 | . | . | . | . | -5 | -2 | . | . | .
CCOC(=O)c1sc(=NC(=O)c2ccco2)n(C)c1C | 2 | -3 | 21 | -1 | . | 3 | . | . | .
Cc1ncc(CO)c(/C=N/NC(=O)c2cc(O)c(O)c(O)c2)c1O | 57* | -5 | -29 | 51* | 8 | 58* | 66* | 36* | -4
CCN(CC)CCNc1cc(C)c(C#N)c2nc3ccccc3n12 | . | . | . | . | 11 | 20 | . | . | .
Cc1ccc(NC(=S)N(CCN(C)C)Cc2cccs2)c(C)c1 | 54* | -3 | 22 | 43 | -1 | 36* | 23 | 7 | 1
